Calb biofilm kill = kills Candida albicans biofilms | C. albicans biofilm + clotrimazole, Alamar Blue | inhibition, % at 6 µM | 85,000 tested, 0.14% active | AID 834;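 active means inhibition above 20%; inactive means inhibition below 20%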;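 further: preformed 24 hr biofilms exposed to compound for 48 hr; 0% = biofilm without compound and 100% = blank killed by clotrimazole plus chlorhexidine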
PTK2B oligo ant = antagonists of human Pyk2 oligomerization; Q293 cells, Pyk2 FERM NanoBiT luminescence; hits give low values; z-score (the deposit names both 25 µM and 10 µM); 99,000 tested, 0.83% active;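 active means Z-score of -3 or lower, scaled per plate to the spread of control and sample wells; inactive means z-score above -3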;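 further: negative z-score means lost luminescence so less FERM oligomerization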
Target sequence (Q14289 whole entry, looked up): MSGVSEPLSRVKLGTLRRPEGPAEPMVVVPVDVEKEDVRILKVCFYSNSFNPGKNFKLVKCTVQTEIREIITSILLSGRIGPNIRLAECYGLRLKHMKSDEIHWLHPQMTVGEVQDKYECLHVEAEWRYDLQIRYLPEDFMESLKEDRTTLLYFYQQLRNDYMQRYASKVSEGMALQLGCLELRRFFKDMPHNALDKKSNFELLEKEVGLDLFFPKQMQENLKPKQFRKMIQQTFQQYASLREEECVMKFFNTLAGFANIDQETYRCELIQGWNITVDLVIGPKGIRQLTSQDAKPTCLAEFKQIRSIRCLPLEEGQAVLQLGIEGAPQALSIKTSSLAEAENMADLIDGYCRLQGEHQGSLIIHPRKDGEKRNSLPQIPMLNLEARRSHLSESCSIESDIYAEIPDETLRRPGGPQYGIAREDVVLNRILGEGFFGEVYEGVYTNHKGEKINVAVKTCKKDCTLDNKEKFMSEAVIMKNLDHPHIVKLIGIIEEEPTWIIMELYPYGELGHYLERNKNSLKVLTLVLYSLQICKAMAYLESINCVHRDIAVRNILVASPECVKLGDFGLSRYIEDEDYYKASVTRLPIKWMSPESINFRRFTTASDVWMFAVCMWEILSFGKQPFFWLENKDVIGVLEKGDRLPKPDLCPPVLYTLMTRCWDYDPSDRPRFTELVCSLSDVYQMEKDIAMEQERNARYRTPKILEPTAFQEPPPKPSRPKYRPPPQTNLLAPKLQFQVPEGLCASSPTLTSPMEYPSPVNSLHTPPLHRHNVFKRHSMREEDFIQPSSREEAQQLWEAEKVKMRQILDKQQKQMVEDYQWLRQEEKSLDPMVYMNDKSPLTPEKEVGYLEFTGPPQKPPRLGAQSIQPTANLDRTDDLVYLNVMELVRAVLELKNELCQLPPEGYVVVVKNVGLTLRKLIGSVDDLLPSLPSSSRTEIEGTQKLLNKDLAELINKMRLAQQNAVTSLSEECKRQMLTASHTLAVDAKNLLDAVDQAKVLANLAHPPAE
PostGolgi yeast = growth inhibition of a yeast mutant, post-Golgi transport screen. post-Golgi transport phenotypic cell assay. inhibition, % at 10 µM. 98,000 tested, 0.9% active. AID 739;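 further: yeast cells grown in 1536-well plates; yeast grown about 18 h at 30C before absorbance read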
PostGolgi ctrl = growth of the yeast control strain, post-Golgi counter-screen. efflux-deficient yeast background strain, growth absorbance A615, 16 h. inhibition, % at 10 µM. 98,000 tested, 5% active. AID 738
E coli WT exp = blocks growth of wild type E. coli BW25113 | OD600 absorbance | growth inhibition, % at 100 µM | 98,000 tested, 0.15% active | AID 710;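 active means growth inhibition above about 50% at one test dose, limit read from the data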;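 further: growth measured after 20 h incubation at 37 °C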
tolC growth inh = growth inhibitors of E. coli BW25113 tolC mutant | 65,000 tested, 2.2% active | growth inhibition, % at 10 µM (by protocol) | OD615;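 active means growth inhibition at or above a cutoff equal to the mean over every tested compound plus 3 SD, cut at about 60% in these data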;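 further: growth measured after 20 h incubation at 37 °C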
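Assay system: tolC-deleted E. coli BW25113. Medium: kanamycin-containing LB broth (50 µg/mL). Dosing: 10 µM final, single dose. Timing: bacterial growth with compound for 20 h at 37 °C. Detection: A615 absorbance measurement. Read-out basis: growth inhibition in percent.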
The depositor's hits bear a star; / = not tested or not shown. Hits are enriched below; roughly 6.5% of the tested compounds scored in any of these assays. Unless noted, no stated cut-off is given here; in the data, active means inhibition above about 30%; inactive means the rest.

SMILES	Calb biofilm kill	PTK2B oligo ant	PostGolgi yeast	PostGolgi ctrl	E coli WT exp	tolC growth inh
Oc1ccccc1-c1nc(N2CCN(Cc3ccccc3)CC2)c2ccccc2n1	0.2	-0.93	-5.2	42.0*	-13.0	13.7
CC(=O)n1cc(C2C(=O)CCCC2=O)c2ccccc21	11.7	1.39	5.8	2.5	-5.0	-5.0
Cc1cc(C)n(-c2ccc(C(=O)C(C#N)c3nc4ccccc4n3C)cc2)n1 (stereo not drawn)	7.5	-1.69	12.5	33.4*	-9.0	-10.2
O=C(CCn1c(=O)oc2ccccc21)N1CCN(c2ccccc2F)CC1	2.5	1.57	3.2	4.2	4.0	-8.3
CCc1ccc(NC(=O)CSc2nnc(SCC(=O)Nc3ccc(CC)cc3)n2N)cc1	/	1.92	-1.7	-6.9	-5.0	/
O=C(NC(=S)N1CCCCC1)C12CC3CC(CC(C3)C1)C2	/	-0.14	20.7	33.3*	3.0	/
COC(=O)c1cc2sccc2n1CC(=O)Nc1ccc(OC)c(OC)c1OC	2.5	-0.72	-8.6	3.5	-1.0	-7.5
COc1ccccc1Cn1c2nc3ccccc3nc2c2c(=O)n(CC(C)C)cnc21	-5.5	/	/	/	/	1.3
O=C(NC(NC(=S)Nc1ccccc1C(=O)O)C(Cl)(Cl)Cl)c1cccc([N+](=O)[O-])c1 (stereo not drawn)	/	-0.34	4.2	2.5	8.0	/
CCn1nc(C)c(/C=N/NC(=O)c2ccc3c(c2)c(C)c(C)n3Cc2ccccc2)c1C	/	-2.2	4.0	10.2	-7.0	/
Clc1cccc(Cl)c1CO/N=C/c1c(-c2ccccc2)nc2n1CCS2	/	-0.78	-2.7	30.1*	-16.0	/
CC1=CCC(C(=O)O)(C(=O)N/N=C/c2cccs2)C(c2ccc([N+](=O)[O-])cc2)C1 (stereo not drawn)	2.7	-1.03	0.9	65.3*	9.0	/
Cn1c(SCC(=O)N2CCOCC2)nnc1-c1cnccn1	-5.2	-0.06	2.9	4.2	-5.0	-11.5
NNC(=O)c1nnn(-c2nonc2N)c1-c1cccs1	5.9	0.08	-0.3	3.5	3.0	/
Cc1ccc(N2CCN(C(=O)c3ccccc3F)CC2)c(C)c1	/	/	-0.7	41.9*	8.0	33.5
Cc1ccc(C23CC4CC(CC(NC(=O)NC(C)(C)CO)(C4)C2)C3)cc1	1.9	-1.02	-2.1	38.1*	-5.0	/
COc1cccc(NC(=O)CCc2nc(-c3ccccc3F)no2)c1	8.8	1.26	-12.9	-0.5	7.0	/
CCCOc1ccc(C2C(C(=O)c3ccco3)=C(O)C(=O)N2CCCn2ccnc2)cc1 (stereo not drawn)	6.2	0.59	-7.3	10.7	6.0	-5.9
CC1CCCCN1C(=O)CSc1nc(N)cc(=O)[nH]1 (stereo not drawn)	/	-0.69	3.1	30.0*	1.0	/
CS(=O)(=O)Nc1ccc(OCc2ccccc2)cc1	3.7	-0.04	2.4	31.0*	-1.0	-8.2
N#Cc1nc(-c2ccccc2F)oc1NCc1cccc2c1OCO2	6.3	-0.08	-3.5	34.2*	-5.0	34.9
Cc1sc(NC(=O)c2ccc(OCC(C)C)cc2)c(C(N)=O)c1-c1ccc(Cl)cc1Cl	/	-0.01	7.9	5.5	-8.0	/
O=C(CSc1nnc(-c2ccc(Cl)cc2)n1Cc1ccco1)Nc1ccc2c(c1)OCCO2	-0.2	0.04	/	/	/	25.4
Cc1ccc(OCC(=O)N2CCN(c3nnc(-c4ccc(C)cc4)c4ccccc34)CC2)cc1	5.4	-1.86	-2.1	71.3*	-9.0	/
Cc1n[nH]c(C)c1S(=O)(=O)N(CC(=O)Nc1ccc2c(c1)OCCO2)c1ccc(C(C)C)cc1	12.1	/	-0.5	3.6	-3.0	65.9*
SMILES	Calb biofilm kill	PTK2B oligo ant	PostGolgi yeast	PostGolgi ctrl	E coli WT exp	tolC growth inh
CC(C)(C)c1cc(N)on1	/	1.22	/	/	/	/
O=C(Cn1c(=O)oc2ccccc21)N1CCN(c2ccccc2)CC1	-0.5	0.24	11.8	31.1*	-8.0	-3.2
N#CCCn1nc(-c2ccccc2)cc1Nc1ccccc1NC(=O)c1cccs1	5.2	-1.44	1.0	-4.1	-25.0	46.5
Cc1ccc(-c2nnn(CC(=O)N3CCN(c4nc5ccccc5s4)CC3)n2)cc1	0.6	1.27	-10.7	1.7	-11.0	-2.4
O=C(Cn1c(SCC(=O)NC2CCCC2)nnc1-c1ccncc1)Nc1ccc2c(c1)OCO2	5.4	-0.83	4.4	18.9	3.0	-12.0
CCn1c(=O)c(C(=O)Nc2nc3ccccc3[nH]2)c(O)c2ccccc21	/	-1.32	104.1*	98.2*	1.0	5.7
CCNc1nc(N2CCOCC2)nc(N(c2ccccc2)c2ccccc2)n1	9.9	0.7	-4.8	9.4	-12.0	-20.0
Clc1ccc(Cc2nnc(-c3ccccc3Br)o2)cc1	8.8	/	/	/	/	59.6
Cc1ccsc1C(=O)OCc1csc(-c2ccccc2)n1	5.8	0.36	5.3	5.7	5.0	52.6
CCOc1ccc(N(CC(=O)Nc2ccc(C)c(C)c2)S(=O)(=O)c2c(C)noc2C)cc1	3.5	/	4.5	24.8	-18.0	61.5*
CN1C(=O)NC(c2ccccc2)C2=C1CN(c1ccc3ccccc3c1)C2=O (stereo not drawn)	/	-1	4.8	5.8	-1.0	/
CCc1nnc(NC(=O)c2cccc(C(=O)Nc3nnc(CC)s3)n2)s1	5.2	/	/	/	/	94.0*
CC(=O)Nc1cccc(NC(=O)CSc2ncc(-c3ccc(Cl)cc3)n2Cc2ccco2)c1	11.6	-3.72*	-3.6	36.7*	-8.0	94.2*
CCn1c2ccccc2c2nnc(SCc3ccccc3)nc21	7.4	/	6.3	61.2*	-13.0	73.0*
CCCC(=O)N1CCN(c2ccc([N+](=O)[O-])c(NC(C)c3ccccc3)c2)CC1 (stereo not drawn)	/	-2.72	4.7	18.7	-28.0	/
CC(=O)O/N=C/c1c(N2CCOCC2)n(C)c2ccccc12	/	-0.26	26.4	10.3	12.0	/
Clc1ccccc1-c1nnc2sc(-c3ccccn3)nn12	9.9	-0.28	/	/	/	-9.9
COc1ccc(CNc2oc(Cc3cccc4ccccc34)nc2C#N)cc1	9.5	-0.65	-5.8	34.9*	-21.0	58.8
CCc1c(C)nc(N)n2c(SCC(=O)Nc3ccccc3)nnc12	6.9	0.4	2.4	5.2	1.0	/
COc1ccc(C(C[N+](=O)[O-])c2c(-c3ccccc3)cc3ccccn23)cc1OC (stereo not drawn)	5.3	0.11	7.0	11.4	-6.0	/
COc1ccccc1-c1nc(C#N)c(NCc2ccc(F)cc2)o1	-2.2	-1.04	0.3	40.8*	5.0	54.0
NS(=O)(=O)c1cc2c(cc1Cl)NC=NS2(=O)=O	11.8	/	/	/	/	20.8
CN=C(Nc1ccc2c(c1)OCO2)SC1CC(=O)N(c2ccccc2)C1=O (stereo not drawn)	7.2	-2.07	-7.3	2.4	0.0	14.7
FC(F)(F)c1cccc(NC(=S)Nc2ccc(Cl)cc2Cl)c1	/	0.51	37.5*	52.7*	15.0	/
COc1cc2c(C(=O)N3CCN(c4ccccc4C)CC3)c(C)oc2cc1Br	/	0.11	-3.1	57.4*	-24.0	/
Cc1cc(C)cc(N(CC(=O)NCCSc2ccccn2)S(=O)(=O)c2ccccc2)c1	/	-2.46	-3.2	31.0*	-20.0	/
O=C(Nc1ccccc1)/C(=C/c1ccccc1)c1ccccc1	/	-1.88	-6.4	40.3*	-3.0	/

Compound activity as filed in PubChem.
